Key:
MOLM-13 cells = test: Apoptosis analysis Annexin-V/PI; conditions: for viable cells: separated enantiomers, after 72 h
MDM2 [1] = molecular target: MDM2 (Homo sapiens, UniProt Q00987); type: binding; conditions: SAR summary, unsubstituted indole
PBMCs = test: Viability of freshly isolated PBMCs; type: cell-based, human; conditions: 72 h, data not shown
caspase 3 and 7 = test: CaspaseGlo 3/7 assay in MOLM-13 cells; type: cell-based, human; conditions: 20 μM, 24 h, relative to untreated control
p53 = test: Western blot analysis in MOLM-13 cells; type: cell-based, human; conditions: 20 μM; 6, 12, 24 h
MDM2 [2] = test: Western blot analysis in MOLM-13 cells; type: cell-based, human; conditions: 20 μM; 6, 12, 24 h
primary AML blasts = test: Apoptosis; type: cell-based, human; conditions: 20 μM, 72 h
MDM4 = test: Western blot analysis in MOLM-13 cells; type: cell-based, human; conditions: 20 μM; 6, 12, 24 h
How it was run: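 MOLM-13 cells (wt p53) grown in RPMI 1640 with 10% heat-inactivated FBS, harvested in log phase. Treated with 20 µM test compound or left untreated, then lysed at 6, 12 and 24 h (1 × 10^6 cells). Equal protein run on 12% SDS-PAGE and electroblotted to PVDF. Loading checked by Ponceau S and β-actin. HRP secondaries with chemiluminescent detection.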

Sequence of MDM2 (Homo sapiens, UniProt Q00987) (Q00987 1-125): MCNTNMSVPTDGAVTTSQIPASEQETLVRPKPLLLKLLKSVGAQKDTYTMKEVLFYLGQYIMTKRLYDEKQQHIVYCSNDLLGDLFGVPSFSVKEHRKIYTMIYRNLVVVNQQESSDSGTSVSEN

For `CCOC(=O)c1[nH]c2cc(Cl)ccc2c1C(C(=O)NC(C)(C)C)N(C=O)Cc1ccc(Cl)cc1` (single isomer, unassigned; (-)) [(−)-YH239-EE], the viable cells (MOLM-13 cells) was 51.5%.
For `CC(=O)N(CC(C)C)C(C(=O)NCc1ccccc1)c1c[nH]c2ccccc12` (stereo not shown) [5a], the “activity (binding to MDM2) in words” value (MDM2 [1]) was “inactive”.
`CC(=O)N(Cc1ccccc1)C(C(=O)NCc1ccccc1)c1c[nH]c2ccccc12` (stereo not shown) [5b] was tested, and the “activity (binding to MDM2) in words” value (MDM2 [1]) was “inactive”.
`COc1ccc(C2=N[C@@H](c3ccc(Cl)cc3)[C@@H](c3ccc(Cl)cc3)N2C(=O)N2CCNC(=O)C2)c(OC(C)C)c1` [Nutlin-3, reference compound] was tested, and the “toxic effect on PBMCs (viability)” value (PBMCs) was “higher toxic effect on PBMCs than (+)-YH239-EE” and the “apoptotic effect in words” value (MOLM-13 cells; 20 μM, 72 h) was “high induction of apoptosis”.
In the case of (+)-YH239-EE, the “activation of caspase 3 and 7” value (caspase 3 and 7) was “significant higher activation of caspase 3 and 7 after 24 h than (−)-YH239-EE and Nutlin-3”, the “induction of p53” value (p53) was “induction of p53 could be observed after 6 h” and the MDM2 levels (MDM2 [2]) was “MDM2 levels raised after 12 h”. The “response of patient samples with lower blast (<45%) counts” value (primary AML blasts) was “no response”, the “share of tested samples with increased induction of apoptosis” value (primary AML blasts; 8 primary patient samples) was 2/3 and the “level of MDM4” value (MDM4) was “no effect”. The “toxic effect on PBMCs (viability)” value (PBMCs) was “less cytotoxic than Nutlin-3” and the viable cells (MOLM-13 cells) was 13.7%.

— paper PMC3985958 (ACS Chemical Biology, 2014)
